The values below come from ChEMBL document CHEMBL3526009, “Breast cancer resistance protein (ABCG2) determines distribution of genistein phase II metabolites: reevaluation of the roles of ABCG2 in the disposition of genistein” (Drug Metab Dispos, 2012).

A short description of data set [1]: Biliary excretion in wild-type FVB mouse treated with genistein measured after 2.5 hrs post intestinal perfusion by UPLC-MS/MS analysis. To be noted: in vivo, other. The format is ADME, Bile. The essentials:
(§1)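 Gallbladder bile taken after 2.5 h of simultaneous small intestine/colon perfusion with 10 μM genistein (HBSS pH 7.4, 0.191 ml/min) in FVB or Bcrp1(−/−) mice (n = 4). Bile diluted 20-fold in HBSS, daidzein internal standard in acetonitrile added, dried and reconstituted. Genistein and conjugates quantified by UPLC-MS/MS.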

Data set [2] in a line: Biliary excretion in BCRP-/- mouse treated with genistein measured after 2.5 hrs post intestinal perfusion by UPLC-MS/MS analysis. The format is ADME, Bile. The conditions noted are these: in vivo, other. Summed up: as §1
The subject of a further data set is Blood. Kind of data set: Stability in Wistar rat blood at 3 uM up to 4 hrs by UPLC-MS/MS analysis. The format is ADME, tissue-based. Summed up:
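Genistein glucuronide mixture (G-7-G plus G-4′-G, 3 μM) with 3.8 μM genistein incubated in fresh rat whole blood, 37°C shaking water bath. Sampled at 0, 60, 120 and 240 min. Reaction stopped with acetonitrile containing daidzein internal standard. Genistein and conjugates quantified by UPLC-MS/MS using multiple reaction monitoring. n = 3.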

Data set [3] can be described thus: Stability in potassium phosphate buffer at pH 7.4 up to 4 hrs. To be noted: pH 7.4, 4 h. The format is physicochemical. The essentials:
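Negative control run under the blood-incubation conditions but in 50 mM potassium phosphate buffer, pH 7.4, instead of blood. Genistein glucuronides (G-7-G plus G-4′-G, with aglycone) or sulfates (G-7-S plus G-4′-S, with aglycone) held at 37°C in a shaking water bath up to 4 h. Sampled at 0, 60, 120 and 240 min and read by UPLC-MS/MS.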

The nature of data set [4]: Drug transport in human Caco2 cells assessed as basolateral excretion of compound treated with genistein at 2 uM after 4 hrs by UPLC-MS/MS analysis in presence of BCRP inhibitor Ko143. The format is ADME, cell-based. The conditions noted are these: caco-2, 4 h. The essentials: (§2)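 Caco-2 TC7 monolayers on 3 μm polycarbonate inserts, used 19–22 days post-seeding (TEER ≥460 Ω/cm2). Genistein 2 or 10 μM in HBSS pH 7.4 applied apically, ±5 μM Ko143 apically; sampling both sides at 0–4 h hourly with replacement, triplicate. Genistein and four conjugates plus intracellular amounts at 4 h by UPLC-MS/MS; mass balance versus dose added.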
(In general: Passage across Caco-2 layers is used to estimate intestinal permeability.)

The nature of data set [5]: Drug transport in human Caco2 cells assessed as basolateral excretion of compound treated with genistein at 10 uM after 4 hrs by UPLC-MS/MS analysis in presence of BCRP inhibitor Ko143. The format is ADME, cell-based. The conditions noted are these: caco-2, 4 h. The essentials:
as §2

On to `O=C(O)[C@H]1O[C@@H](Oc2cc(O)c3c(=O)c(-c4ccc(O)cc4)coc3c2)[C@H](O)[C@@H](O)[C@@H]1O`, for which the Drug excretion result in data set [1] and in data set [2] was “metabolite_detected” in each case. Further, the Stability entry (in the data set with Blood; in data set [3]) was “Stable” in each case.

Turning to `O=c1c(-c2ccc(O)cc2)coc2cc(OS(=O)(=O)O)cc(O)c12`, the Drug transport result in data set [4] and in data set [5] was “Active” in each case. Also, the Stability result (in the data set with Blood; in data set [3]) was “Stable” in each case.
